Experimental data published in ChEMBL document CHEMBL1148068, “Bistramides A, B, C, D, and K: a new class of bioactive cyclic polyethers from Lissoclinum bistratum” (J Nat Prod, 1994).
Converted amounts (≈) assume the structure as drawn. The source made the active and inactive calls. The rule behind the calls is not given here.

Assays:
[1] = Cell cycle arrest in human NSCLC-N6 cells assessed as increase in accumulation at G2M phase by flow cytometry; format: functional, cell-based
How it was run: (§1)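 NSCLC-N6 cells were grown in RPMI 1640 with 5% FCS, penicillin, streptomycin and 2 mM glutamine. 0.8 × 10^3 cells were cultured in flasks with or without compound for 48 h. Medium was removed and cells stained in situ with Vindelov solution. DNA content of 2000 nuclei was measured by flow cytometry to give DNA histograms.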

[2] = Cell cycle arrest in human NSCLC-N6 cells assessed as reduction in accumulation at S phase by flow cytometry; format: functional, cell-based; how it was run: as §1
HT-29 = test: Cytotoxicity against human HT-29 cells after 72 hrs by MTT assay; format: functional, cell-based; settings: HT-29, 72 h
How it was run: (§2)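 Cells were seeded in microtiter plates at 0.1 × 10^3 cells/ml. Growth was estimated at 72 h by MTT conversion to formazan. Values are means of 3 experiments.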

B16 = test: Cytotoxicity against mouse B16 cells after 72 hrs by MTT assay; format: functional, cell-based; settings: B16, 72 h; how it was run: as §2
P388 [3] = test: Antitumor activity against mouse P388 cells xenografted mouse at 0.4 mg/kg, ip administered as 3 doses; format: functional; settings: route intraperitoneal
KB = test: Cytotoxicity against human KB cells after 72 hrs by MTT assay; format: functional, cell-based; how it was run: as §2
NSCLC-N6 = test: Induction of polyploidy in human NSCLC-N6 cells assessed as 4N chromosome levels at 1 ug/ml by DNA cytogram; format: functional, cell-based; how it was run: as §1
P388 [4] = test: Cytotoxicity against mouse P388 cells after 72 hrs by MTT assay; format: functional, cell-based; settings: P388, 72 h; how it was run: as §2
[5] = Cytotoxicity against human NSCLC-N6 cells after 72 hrs by MTT assay; format: functional, cell-based; settings: NSCLC-N6, 72 h
How it was run: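 Cells originated from a nude-mouse graft and were cultured in RPMI 1640 with 5% fetal calf serum, penicillin, streptomycin and 2 mM glutamine. They were seeded in microtiter plates at 0.1 × 10^3 cells/ml. Growth was read by MTT-to-formazan conversion at 72 h. Values are means of 3 experiments.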

P388 [6] = test: Cytotoxicity against mouse doxorubicin resistant P388 cells after 72 hrs by MTT assay; format: functional, cell-based; settings: P388, 72 h; how it was run: as §2
[7] = Antitumor activity against human NSCLC-N6 cells xenografted mouse at 20 mg/kg, iv administered as 4 doses measured after 30 days; format: functional
How it was run: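 Nude mice carried sc NSCLC-N6 xenografts, serially passaged as mechanically dispersed tumour (about 1 g in 4.8 ml saline, 0.2 ml per mouse). Six mice per group were treated once tumours reached 50–200 mm3. Each received 20 mg/kg iv on days 1, 5, 9 and 11 (4 doses), in physiological saline with 2% DMSO.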

[8] = Cell cycle arrest in human NSCLC-N6 cells assessed as accumulation at G1 phase by flow cytometry; format: functional, cell-based; how it was run: as §1
[9] = Antitumor activity against human NSCLC-N6 cells xenografted mouse at 10 mg/kg/day, ip administered for 16 days measured after 30 days; format: functional; settings: route intraperitoneal
How it was run: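 NSCLC-N6 tumour maintained by serial sc transplant in nude mice: 0.2 ml of a suspension from about 1 g of mechanically dispersed excised tumour in 4.8 ml sterile saline. Groups of six mice were treated once tumours reached 50–200 mm3. Dosing was 10 mg/kg ip daily on days 1–16, in physiological saline with 2% DMSO.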

C/C=C/C(=O)C[C@H]1CC[C@H](C)[C@H](CC(=O)NC[C@H](O)[C@H](C)C(=O)NCCC[C@H]2O[C@@]3(CCC[C@H](CC[C@H](C)/C=C(\C)[C@H](C)O)O3)CC[C@@H]2C)O1 [BISTRAMIDE A]
Activity [1]: Active
Activity [2]: Active
IC50 (HT-29): 0.32 µg/mL (≈ 0.454 µM)
IC50 (B16): 0.1 µg/mL (≈ 0.142 µM)
T/C (P388 [3]): 118%
IC50 (KB): 0.53 µg/mL (≈ 0.752 µM)
Activity (NSCLC-N6): Active
IC50 (P388 [4]): 0.2 µg/mL (≈ 0.284 µM)
IC50 [5]: 0.03 µg/mL (≈ 0.0426 µM)
IC50 (P388 [6]): 0.05 µg/mL (≈ 0.0709 µM)

CCCC(=O)CC1CCC(C)C(CC(=O)NCC(O)C(C)C(=O)NCCCC2OC3(CCCC(CCC(C)/C=C(\C)C(C)O)O3)CCC2C)O1 (stereo unspecified) [BISTRAMIDE B]
Activity [2]: Active
IC50 (HT-29): 0.71 µg/mL (≈ 1 µM)
IC50 (B16): 1.2 µg/mL (≈ 1.7 µM)
IC50 (KB): 2.1 µg/mL (≈ 2.97 µM)
IC50 (P388 [4]): 0.2 µg/mL (≈ 0.283 µM)
IC50 [5]: 0.32 µg/mL (≈ 0.453 µM)
IC50 (P388 [6]): 1.16 µg/mL (≈ 1.64 µM)

C/C=C/C(=O)C[C@H]1CC[C@H](C)[C@H](CC(=O)NC[C@H](O)[C@H](C)C(=O)NCCC[C@H]2O[C@@]3(CCC[C@@H](CC[C@H](C)/C=C(\C)C(C)=O)O3)CC[C@@H]2C)O1 [BISTRAMIDE C]
Activity [2]: Active
IC50 (HT-29): 0.5 µg/mL (≈ 0.711 µM)
IC50 (B16): 0.06 µg/mL (≈ 0.0854 µM)
IC50 (KB): 0.65 µg/mL (≈ 0.925 µM)
IC50 (P388 [4]): 0.02 µg/mL (≈ 0.0285 µM)
IC50 [5]: 0.05 µg/mL (≈ 0.0711 µM)
IC50 (P388 [6]): 0.05 µg/mL (≈ 0.0711 µM)

C/C=C/[C@H](O)CC1CCC(C)C(CC(=O)NCC(O)C(C)C(=O)NCCCC2OC3(CCCC(CCC(C)/C=C(\C)C(C)O)O3)CCC2C)O1 (stereo partly specified) [BISTRAMIDE D]
Activity [2]: Active
IC50 (HT-29): 2.76 µg/mL (≈ 3.9 µM)
IC50 (B16): 0.1 µg/mL (≈ 0.141 µM)
T/C [7]: 53%
IC50 (KB): 10 µg/mL (≈ 14.1 µM)
IC50 (P388 [4]): 0.36 µg/mL (≈ 0.509 µM)
IC50 [5]: 3.43 µg/mL (≈ 4.85 µM)
IC50 (P388 [6]): 5.82 µg/mL (≈ 8.23 µM)

C/C=C/C(O)C/C=C/CC(C)C(O)CC(=O)NCC(O)C(C)C(=O)NCCCC1OC2(CCCC(CCC(C)/C=C(\C)C(C)O)O2)CCC1C (stereo unspecified) [BISTRAMIDE K]
Activity [8]: Active
IC50 (HT-29): 5.6 µg/mL (≈ 7.92 µM)
IC50 (B16): 1.9 µg/mL (≈ 2.69 µM)
IC50 (KB): > 10 µg/mL
IC50 (P388 [4]): 0.57 µg/mL (≈ 0.806 µM)
T/C [9]: 49%
IC50 [5]: 3.23 µg/mL (≈ 4.57 µM)
IC50 (P388 [6]): > 10 µg/mL

Sc1ncnc2nc[nH]c12 [MERCAPTOPURINE ANHYDROUS]
IC50 (HT-29): 0.87 µg/mL (≈ 5.72 µM)
IC50 (B16): 0.8 µg/mL (≈ 5.26 µM)
IC50 (KB): 0.55 µg/mL (≈ 3.61 µM)
IC50 (P388 [4]): 0.7 µg/mL (≈ 4.6 µM)
IC50 [5]: 0.79 µg/mL (≈ 5.19 µM)
IC50 (P388 [6]): 0.26 µg/mL (≈ 1.71 µM)
